From paper PMC4004375 (European journal of medicinal chemistry, 2013)

Columns and labels:
[1] = tested on: HCV RNA replication of genotype 2a (Huh7.5-FGR-JC1-Rluc2A); test: HCV 2a replicon luciferase reporter assay; assay type: cell-based, Hepatitis C virus genotype 2a; conditions: Huh7.5-FGR-JC1-Rluc2A cells, 100 μM, 42 h
[2] = tested on: HCV RNA replication of genotype 1b (Huh7/Rep-Feo1b); test: HCV 1b replicon luciferase reporter assay; assay type: cell-based, Hepatitis C virus genotype 1b; conditions: Huh7/Rep-Feo1b cells, 100 μM, 42 h
[3] = Cell viability in parental Huh7.5 cells by MTS assay; assay type: cell-based; conditions: human, parental Huh7.5 cells, Huh7.5 Cytotoxicity (%)
Outline: (§1)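 Cytotoxicity was run in parallel with the HCV replicon assays, using parental Huh7.5 cells at 37 °C and 5% CO2. Cells were seeded at 1 × 10^4 cells/well and exposed 8 h later to test compound at 100 μM or to matching DMSO for 42 h. Viability was read by the colorimetric MTS assay.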

[4] = tested on: BHK-NS5B-FRLuc reporter cells; assay type: cell-based; conditions: 100 μM, 42 h, firefly luciferase versus DMSO controls
[5] = molecular target: intracellular HCV NS5B RdRp activity (Hepatitis C virus genotype 1b, UniProt P26663); test: BHK-NS5B-FRLuc reporter: intracellular NS5B RdRp activity; assay type: cell-based; conditions: 100 μM, 42 h, percent of DMSO controls
Outline: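 BHK cells stably expressing NS5B and carrying a bicistronic (+)FLuc-(−)UTR-RLuc reporter were grown in DMEM with 10% FBS, antibiotic-antimycotic, nonessential amino acids, 1 mg/mL G418 and […] at 37 °C and 5% CO2. Cells were seeded at 1 × 10^4 cells/well and dosed 8 h later with 100 μM test compound. Cells were lysed 42 h after treatment and read by dual luciferase. Activity is the percent reduction in RLuc/FLuc versus DMSO controls.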

Huh7.5 cells = test: Cell viability in parental Huh7.5 cells by MTS assay; assay type: cell-based; conditions: 100 μM, 42 h
Outline: as §1

Chain of intracellular HCV NS5B RdRp activity (P26663 2420-3010): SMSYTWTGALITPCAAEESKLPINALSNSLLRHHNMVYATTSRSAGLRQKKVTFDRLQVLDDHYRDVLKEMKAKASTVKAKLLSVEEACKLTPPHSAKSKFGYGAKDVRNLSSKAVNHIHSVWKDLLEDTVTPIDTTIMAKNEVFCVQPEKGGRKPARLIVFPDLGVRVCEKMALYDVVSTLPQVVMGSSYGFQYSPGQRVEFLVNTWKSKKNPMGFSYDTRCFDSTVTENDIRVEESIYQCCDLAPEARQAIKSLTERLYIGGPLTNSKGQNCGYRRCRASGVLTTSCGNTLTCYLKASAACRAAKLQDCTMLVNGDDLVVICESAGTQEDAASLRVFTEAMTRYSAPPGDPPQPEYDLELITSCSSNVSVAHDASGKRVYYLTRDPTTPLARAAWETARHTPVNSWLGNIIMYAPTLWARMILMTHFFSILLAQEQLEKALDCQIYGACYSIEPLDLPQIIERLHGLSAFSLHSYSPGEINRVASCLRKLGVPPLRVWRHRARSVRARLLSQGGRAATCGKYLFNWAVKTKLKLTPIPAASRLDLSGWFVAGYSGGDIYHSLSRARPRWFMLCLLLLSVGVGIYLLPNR

Compound	2a Replicon reporter Inhibition (%) [1]	1b Replicon reporter Inhibition (%) [2]	cytotoxicity at 42 h, 100 µM [3]	BHK-NS5B FR Luc Cytotoxicity (%) [4]	BHK-NS5B FR Luc Inhibition (%) [5]	Huh7.5 Cytotoxicity (%) (Huh7.5 cells)
O=C1N/C(=N\c2nnc(-c3ccc(F)cc3)s2)S/C1=C\c1c(Cl)cccc1Cl [Compound 15, 2-[[5-(4-Fluorophenyl)-1,3,4-thiadiazol-2-yl]imino]-5-(2,6-dichlorobenzylidene)-1,3-thiazolidin-4-one]	near complete inhibition	near complete inhibition	> 70%	–	–	–
O=C1CS/C(=N/c2nnc(-c3ccc(F)cc3)s2)N1 [Compound 7, 2-[[5-(4-Fluorophenyl)-1,3,4-thiadiazol-2-yl]imino]-1,3-thiazolidine-4-one]	–	–	–	0.0%	–	–
Nc1nnc(-c2ccc(Cl)cc2)s1 [Compound 4, 2-Amino-5-(4-chlorophenyl)-1,3,4-thiadiazole]	–	–	–	–	did not inhibit and n.i.	–
2-[[5-(4-Fluorophenyl)-1,3,4-thiadiazol-2-yl]imino]-5-(2,6-dimethoxybenzylidene)-1,3-thiazolidin-4-one [Compound 17]	50.4 ± 5.2%	51.2 ± 6.3%	–	–	7.0 ± 1.8%	13.9 ± 1.6%
O=C(CCl)Nc1nnc(-c2ccc(Cl)cc2)s1 [Compound 6, 2-Chloro-N-[5-(4-chlorophenyl)-1,3,4-thiadiazol-2-yl]acet-amide]	near complete inhibition	near complete inhibition	> 70%	–	–	–
O=C1N/C(=N\c2nnc(-c3ccc(F)cc3)s2)S/C1=C\c1ccc(Cl)cc1Cl [Compound 14, 2-[[5-(4-Fluorophenyl)-1,3,4-thiadiazol-2-yl]imino]-5-(2,4-dichlorobenzylidene)-1,3-thiazolidin-4-one]	–	–	–	–	n.i	–
O=C(CCl)Nc1nnc(-c2ccc(F)cc2)s1 [Compound 5, 2-Chloro-N-[5-(4-fluorophenyl)-1,3,4-thiadiazol-2-yl]acet-amide]	near complete inhibition	near complete inhibition	> 70%	–	–	–
2-[[5-(4-Fluorophenyl)-1,3,4-thiadiazol-2-yl]imino]-5-(4-nitrobenzylidene)-1,3-thiazolidin-4-one [Compound 16]	93.2 ±1.7%	87.7 ± 1.4%	–	73.7 ± 8.6%	no inhibition and n.i	63.0 ± 4.4%
O=C1N/C(=N\c2nnc(-c3ccc(Cl)cc3)s2)S/C1=C\c1ccccc1Cl [Compound 22, 2-[[5-(4-Chlorophenyl)-1,3,4-thiadiazol-2-yl]imino]-5-(2-chlorobenzylidene)-1,3-thiazolidin-4-one]	n.i.	n.i.	0%	–	n.i.	–
Nc1nnc(-c2ccc(F)cc2)s1 [Compound 3, 2-Amino-5-(4-fluorophenyl)-1,3,4-thiadiazole]	–	–	–	0.0%	–	–
COc1cccc(OC)c1/C=C1\S/C(=N/c2nnc(-c3ccc(Cl)cc3)s2)NC1=O [Compound 25, 2-[[5-(4-Chlorophenyl)-1,3,4-thiadiazol-2-yl]imino]-5-(2,6-dimethoxy-benzylidene)-1,3-thiazolidin-4-one]	near complete inhibition	near complete inhibition	> 70%	–	–	–
O=C1N/C(=N\c2nnc(-c3ccc(Cl)cc3)s2)S/C1=C\c1c(F)cccc1Cl [Compound 21, 2-[[5-(4-Chlorophenyl)-1,3,4-thiadiazol-2-yl]imino]-5-(2-chloro-6-fluoro-benzylidene)-1,3-thiazolidin-4-one]	n.i.	n.i.	0%	–	n.i.	–
O=C1N/C(=N\c2nnc(-c3ccc(Cl)cc3)s2)S/C1=C\c1ccc(Cl)cc1Cl [Compound 23, 2-[[5-(4-Chlorophenyl)-1,3,4-thiadiazol-2-yl]imino]-5-(2,4-dichlorobenzylidene)-1,3-thiazolidin-4-one]	n.i.	n.i.	0%	–	n.i.	–
O=C1N/C(=N\c2nnc(-c3ccc(Cl)cc3)s2)S/C1=C\c1c(Cl)cccc1Cl [Compound 24, 2-[[5-(4-Chlorophenyl)-1,3,4-thiadiazol-2-yl]imino]-5-(2,6-dichlorobenzylidene)-1,3-thiazolidin-4-one]	near complete inhibition	near complete inhibition	> 70%	–	–	–
O=C1N/C(=N\c2nnc(-c3ccc(F)cc3)s2)S/C1=C\c1c(F)cccc1Cl [Compound 12, 2-[[5-(4-Fluorophenyl)-1,3,4-thiadiazol-2-yl]imino]-5-(2-chloro-6-fluoro-benzylidene)-1,3-thiazolidin-4-one]	near complete inhibition	near complete inhibition	> 70%	–	–	–
O=C1N/C(=N\c2nnc(-c3ccc(Cl)cc3)s2)S/C1=C\c1ccc(F)cc1 [Compound 20, 2-[[5-(4-Chlorophenyl)-1,3,4-thiadiazol-2-yl]imino]-5-(4-fluorobenzylidene)-1,3-thiazolidin-4-one]	–	–	–	–	no inhibition and n.i	–
